{"data": "Experimental data of several laboratories", "target": "Ephrin type-A receptor 3 (EPHA3, Homo sapiens, UniProt P29320)", "Sequence (P29320 21-983, as in one of the studies)": "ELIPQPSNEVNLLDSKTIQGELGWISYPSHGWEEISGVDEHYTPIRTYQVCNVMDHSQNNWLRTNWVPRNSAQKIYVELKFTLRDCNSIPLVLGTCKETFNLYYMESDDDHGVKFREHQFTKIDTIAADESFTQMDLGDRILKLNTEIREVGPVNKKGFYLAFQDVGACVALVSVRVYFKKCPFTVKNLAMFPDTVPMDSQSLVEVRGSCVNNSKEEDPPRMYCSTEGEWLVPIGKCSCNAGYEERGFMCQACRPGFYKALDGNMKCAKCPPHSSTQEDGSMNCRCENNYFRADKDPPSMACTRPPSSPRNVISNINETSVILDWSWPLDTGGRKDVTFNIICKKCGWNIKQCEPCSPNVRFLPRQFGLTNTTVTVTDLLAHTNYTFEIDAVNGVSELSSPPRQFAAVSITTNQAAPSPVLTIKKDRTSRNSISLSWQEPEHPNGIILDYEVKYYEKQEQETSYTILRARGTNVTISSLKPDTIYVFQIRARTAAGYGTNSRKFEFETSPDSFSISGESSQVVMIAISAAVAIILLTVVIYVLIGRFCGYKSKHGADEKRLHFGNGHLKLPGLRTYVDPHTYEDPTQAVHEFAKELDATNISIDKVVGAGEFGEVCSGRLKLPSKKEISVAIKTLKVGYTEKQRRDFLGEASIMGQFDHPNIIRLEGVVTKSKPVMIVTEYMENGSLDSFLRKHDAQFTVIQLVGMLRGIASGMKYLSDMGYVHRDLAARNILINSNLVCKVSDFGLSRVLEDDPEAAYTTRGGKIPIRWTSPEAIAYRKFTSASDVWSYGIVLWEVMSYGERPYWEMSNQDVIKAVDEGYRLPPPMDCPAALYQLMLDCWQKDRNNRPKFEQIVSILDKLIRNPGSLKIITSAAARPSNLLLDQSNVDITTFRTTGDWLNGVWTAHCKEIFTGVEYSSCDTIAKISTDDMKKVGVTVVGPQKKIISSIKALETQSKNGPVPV", "note": "Protocols differ between the studies behind these lines."}
{"SMILES": "COc1cc(Cl)c(C(=O)N[C@@H](CN[C@H]2CC[C@@H](N)CC2)Cc2ccc(C#N)cc2)cc1-c1ccc(CN[C@H](C)c2ccc(C)cc2)o1", "assay": "enzyme activity, inhibitor", "conditions": "1 µM", "endpoint": "remaining activity", "result": "69%"}
{"SMILES": "N#CC1(c2ccccn2)CCN(Cc2cc(C(=O)N3CCCC3)c(=O)n3ccccc23)CC1", "assay": "cell-free assay, competition with immobilised ligand", "conditions": "1 µM", "endpoint": "remaining binding", "result": "100%"}
{"SMILES": "CN(C)C1CCN(CC#Cc2nn(C3CCCC3)c3nc(NCc4ccccc4)ncc23)C1 (stereo not drawn)", "assay": "enzyme activity, inhibitor, FRET", "conditions": "1 µM", "endpoint": "inhibition", "result": "-9%"}
{"SMILES": "O=C1Nc2ccc(Cl)cc2C1=Cc1cc(Cl)c(O)c(Cl)c1", "assay": "cell-free assay", "conditions": "0.5 µM", "endpoint": "remaining signal", "result": "82.5%"}
{"SMILES": "CCOCCn1cc(C(=O)Nc2ccc(-n3nc(-c4cccnc4)cc3C(F)(F)F)cn2)ccc1=O", "assay": "cell-free assay, competition with immobilised ligand", "conditions": "1 µM", "endpoint": "remaining binding", "result": "99%"}
{"SMILES": "CC(C)(C)c1nc(-c2cccc(NS(=O)(=O)c3c(F)cccc3F)c2F)c(-c2ccnc(N)n2)s1", "assay": "enzyme activity, inhibitor, radiometric", "conditions": "1 µM", "endpoint": "remaining activity", "result": "91%"}
{"SMILES": "O=C(NC[C@@H]1[C@H]2CN(C(=O)OCc3cc(C(F)(F)F)cc(C(F)(F)F)c3)C[C@@H]12)c1ccc2[nH]nnc2c1", "assay": "cell-free assay, competition with immobilised ligand", "conditions": "1 µM", "endpoint": "remaining binding", "result": "100%"}
{"SMILES": "Cc1ccc(Nc2nccc(N(C)c3ccc4c(C)n(C)nc4c3)n2)cc1S(N)(=O)=O", "assay": "enzyme activity, inhibitor", "conditions": "10 µM", "endpoint": "inhibition", "result": "30%"}
{"SMILES": "Cc1noc([C@H]2C[C@@H](c3ccc(C(F)(F)F)cc3)CN(C(=O)N3CCS(=O)(=O)C3)C2)n1", "assay": "cell-free assay, competition with immobilised ligand", "conditions": "1 µM", "endpoint": "remaining binding", "result": "100%"}
{"SMILES": "CSc1nc(C)c(-c2ccnc(Nc3ccc(N4CCOCC4)cc3)c2)[nH]1", "assay": "cell-free assay, inhibitor", "conditions": "10 µM", "endpoint": "inhibition", "result": "-6.3%"}
{"SMILES": "Cc1ccc(C(=O)NCc2ccsc2)cc1C#Cc1cn(C(C)C)c2ncnc(N)c12", "assay": "enzyme activity, inhibitor", "conditions": "1 µM", "endpoint": "activity vs control", "result": "45%"}
{"SMILES": "COc1cc2ncnc(Nc3ccc(F)c(Cl)c3)c2cc1OCCCN1CCOCC1", "assay": "cell-free assay", "conditions": "0.5 µM", "endpoint": "remaining signal", "result": "94.4%"}
{"SMILES": "CNC(=O)c1cc2c(Oc3ccc(NC(=O)C4(C(=O)Nc5ccc(F)cc5)CC4)cc3)ccnc2cc1OC", "assay": "enzyme activity, inhibitor, radiometric", "conditions": "1 µM", "endpoint": "inhibition", "result": "95%"}
{"SMILES": "Cc1ccc(C(=O)Nc2ccc(CN3CCN(C)CC3)c(C(F)(F)F)c2)cc1C#Cc1cnc2cccnn12", "assay": "cell-free assay", "conditions": "23.5 nM", "endpoint": "remaining signal", "result": "7.3%"}
{"SMILES": "CC/C(=N\\NC(=O)NCc1cccc(O)c1)c1ccc(O)c(C)c1O", "assay": "enzyme activity, inhibitor", "conditions": "0.1 µM", "endpoint": "inhibition", "result": "0.6%"}
{"SMILES": "CNC(=O)Nc1ccc2c(c1)CC[C@@]21OC(=O)N(CC(=O)N(Cc2ccc(F)cc2)[C@@H](C)C(F)(F)F)C1=O", "assay": "cell-free assay, competition with immobilised ligand", "conditions": "1 µM", "endpoint": "remaining binding", "result": "100%"}
{"SMILES": "C#Cc1cccc(Nc2ncnc3cc(OCCOC)c(OCCOC)cc23)c1", "assay": "cell-free assay", "conditions": "0.5 µM", "endpoint": "remaining signal", "result": "93.2%"}
{"SMILES": "O=C(O)[C@@H]1[C@@H](Cn2nnc3ccccc3c2=O)CC[C@H]1C(=O)c1ccc(OCCC2CCOCC2)cc1", "assay": "cell-free assay, competition with immobilised ligand", "conditions": "1 µM", "endpoint": "remaining binding", "result": "100%"}
{"SMILES": "CNC(=O)c1cc(Oc2ccc(NC(=O)Nc3ccc(Cl)c(C(F)(F)F)c3)cc2)ccn1", "assay": "enzyme activity, inhibitor", "conditions": "10 µM", "endpoint": "inhibition", "result": "95%"}
{"SMILES": "Cc1cnc(NC2CCOCC2)nc1-n1cnc(C(=O)NC(CN)c2cc(F)cc(Cl)c2)c1 (stereo not drawn)", "assay": "enzyme activity, inhibitor, radiometric", "conditions": "1 µM", "endpoint": "remaining activity", "result": "123%"}
{"SMILES": "O=C(Nc1cnn(-c2csc(C(=O)NC3COC3)c2)c1)Nc1c(F)cccc1Cl", "assay": "enzyme activity, inhibitor", "conditions": "5 µM", "endpoint": "remaining activity", "result": "96.1%"}
{"SMILES": "O=C(NCCCC1CCCCC1)c1ccc(CNC(=O)c2cnn(-c3ccccc3)c2C(F)(F)F)cc1", "assay": "cell-free assay, competition with immobilised ligand", "conditions": "0.1 µM", "endpoint": "remaining binding", "result": "91%"}
{"SMILES": "Cc1cc(NC(=O)c2cccc3cc(-c4cccc5[nH]nc(N)c45)ccc23)ccc1F", "assay": "enzyme activity, inhibitor", "conditions": "0.1 µM", "endpoint": "activity vs control", "result": "103%"}
{"SMILES": "Nc1nc(Nc2ccc(S(N)(=O)=O)cc2)nn1C(=O)c1c(F)cccc1F", "assay": "cell-free assay", "conditions": "0.5 µM", "endpoint": "remaining signal", "result": "107%"}
